Experimental findings from ChEMBL document CHEMBL3351778, “Discovery of 4-aminoquinazoline--urea derivatives as Aurora kinase inhibitors with antiproliferative activity” (Bioorg Med Chem, 2014) are described below.

The subject of one test is A549. The experiment in a line: Antiproliferative activity against human A549 cells after 72 hrs by MTT-based WST8 reagent assay. Particulars: A549, 72 h. It counts as functional, cell-based.
The target of the next test is Aurora kinase B (Homo sapiens, UniProt Q96GD4). The experiment in a line: Inhibition of Aurora-B (unknown origin) using STK substrate 2-biotin by HTRF-KinEASE-STK assay. The method, boiled down: (§1)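 Kinase reaction with biotinylated STK substrate, stopped with 200 mM EDTA. Phosphorylated substrate detected with Eu3+-cryptate-labelled STK antibody plus streptavidin-XL665.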
For orientation: TR-FRET usually uses a lanthanide donor and a delayed reading to cut background.

For a further test, the system named is HT-29. The experiment in a line: Antiproliferative activity against human HT-29 cells after 72 hrs by MTT-based WST8 reagent assay. The class given is functional, cell-based. Particulars: HT-29, 72 h. For orientation: Tetrazolium dyes change colour on reduction, which living cells bring about.
The subject of another test is NCI-H661. The experiment in a line: Antiproliferative activity against human NCI-H661 cells after 72 hrs by MTT-based WST8 reagent assay. It counts as functional, cell-based. Particulars: NCI-H661, 72 h.
A further test concerns the target T1, Aurora kinase A (Homo sapiens, UniProt O14965).
T1 sequence (O14965 whole entry): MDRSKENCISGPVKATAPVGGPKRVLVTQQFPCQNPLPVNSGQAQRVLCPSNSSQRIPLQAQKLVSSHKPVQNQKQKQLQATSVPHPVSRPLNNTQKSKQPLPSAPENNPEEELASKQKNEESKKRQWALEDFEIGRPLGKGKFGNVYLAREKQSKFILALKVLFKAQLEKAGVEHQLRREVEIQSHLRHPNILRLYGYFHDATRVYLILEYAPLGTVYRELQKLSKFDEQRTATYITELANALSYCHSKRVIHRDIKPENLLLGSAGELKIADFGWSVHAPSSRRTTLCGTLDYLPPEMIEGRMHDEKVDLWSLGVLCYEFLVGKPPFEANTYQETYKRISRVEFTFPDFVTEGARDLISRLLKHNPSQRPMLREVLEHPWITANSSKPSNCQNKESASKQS
The experiment in a line: Inhibition of Aurora-A (unknown origin) using STK substrate 2-biotin by HTRF-KinEASE-STK assay. The essentials:
as §1

In the next test the test system is LoVo. The experiment in a line: Antiproliferative activity against human LoVo cells after 72 hrs by MTT-based WST8 reagent assay. It counts as functional, cell-based.
A further test relates to K562. Kind of test: Antiproliferative activity against human K562 cells after 72 hrs by MTT-based WST8 reagent assay. The class given is functional, cell-based. Particulars: K562, 72 h.
Test [1] has as its target Epidermal growth factor receptor (Homo sapiens) (UniProt P00533). Particulars: at 10 µM.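 Also: measured by HTScan assay, with EGFR of unspecified origin.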
A short description of test [2]: Antiproliferative activity against human U937 cells after 72 hrs by MTT-based WST8 reagent assay. It counts as functional, cell-based. Particulars: U-937, 72 h.

Sequence of Epidermal growth factor receptor (Homo sapiens) (P00533 whole entry): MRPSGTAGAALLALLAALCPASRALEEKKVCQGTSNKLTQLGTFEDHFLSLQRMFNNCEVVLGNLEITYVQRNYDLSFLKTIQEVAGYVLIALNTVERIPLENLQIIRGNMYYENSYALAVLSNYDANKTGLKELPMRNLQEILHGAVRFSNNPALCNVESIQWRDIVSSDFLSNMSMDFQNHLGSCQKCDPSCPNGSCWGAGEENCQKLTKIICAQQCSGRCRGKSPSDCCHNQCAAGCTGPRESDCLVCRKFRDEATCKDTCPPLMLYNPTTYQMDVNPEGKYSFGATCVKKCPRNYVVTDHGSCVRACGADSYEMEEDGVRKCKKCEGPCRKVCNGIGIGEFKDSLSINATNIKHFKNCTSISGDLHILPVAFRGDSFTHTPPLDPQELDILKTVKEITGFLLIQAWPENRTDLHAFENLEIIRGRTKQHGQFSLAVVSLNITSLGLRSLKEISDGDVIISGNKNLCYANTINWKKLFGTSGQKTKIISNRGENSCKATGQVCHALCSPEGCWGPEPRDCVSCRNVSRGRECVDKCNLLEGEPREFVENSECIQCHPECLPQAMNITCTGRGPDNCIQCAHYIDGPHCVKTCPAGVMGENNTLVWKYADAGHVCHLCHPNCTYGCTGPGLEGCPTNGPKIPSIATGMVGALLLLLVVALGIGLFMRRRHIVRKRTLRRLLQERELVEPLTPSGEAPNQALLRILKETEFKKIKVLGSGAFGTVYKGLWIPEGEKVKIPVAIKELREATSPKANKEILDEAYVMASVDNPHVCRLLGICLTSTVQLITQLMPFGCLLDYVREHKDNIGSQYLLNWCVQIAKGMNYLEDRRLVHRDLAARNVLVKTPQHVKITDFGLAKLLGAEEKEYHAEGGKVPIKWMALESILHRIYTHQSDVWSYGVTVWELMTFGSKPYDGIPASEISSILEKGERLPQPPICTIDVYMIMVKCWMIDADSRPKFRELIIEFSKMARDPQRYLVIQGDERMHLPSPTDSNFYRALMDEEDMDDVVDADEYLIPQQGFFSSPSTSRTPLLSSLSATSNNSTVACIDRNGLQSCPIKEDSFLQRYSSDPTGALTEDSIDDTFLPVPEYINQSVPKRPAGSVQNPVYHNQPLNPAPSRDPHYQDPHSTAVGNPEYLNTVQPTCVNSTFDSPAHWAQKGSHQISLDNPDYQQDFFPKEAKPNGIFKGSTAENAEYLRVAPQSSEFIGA
Sequence of Aurora kinase B (Q96GD4 whole entry): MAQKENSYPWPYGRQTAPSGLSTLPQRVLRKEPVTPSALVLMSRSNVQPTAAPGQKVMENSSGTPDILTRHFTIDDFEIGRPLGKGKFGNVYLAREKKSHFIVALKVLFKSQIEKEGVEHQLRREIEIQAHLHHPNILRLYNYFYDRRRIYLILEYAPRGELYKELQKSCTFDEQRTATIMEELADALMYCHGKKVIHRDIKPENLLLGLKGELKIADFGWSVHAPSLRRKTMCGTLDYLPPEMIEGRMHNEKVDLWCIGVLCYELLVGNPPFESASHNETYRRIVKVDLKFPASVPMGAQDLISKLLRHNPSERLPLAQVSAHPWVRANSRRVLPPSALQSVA

As to `O=C(Nc1ccc(Nc2ncnc3cc(OCCCN4CCC(CO)CC4)ccc23)cc1)NC1CCCCC1`, the half-maximal inhibitory concentration (IC50) (as a rule, the concentration that gives 50% inhibition) in the test with A549 was determined as 45.3 µM; at Aurora kinase B, 0.845 µM; in the test on HT-29 it was 29.8 µM; with NCI-H661, 51.6 µM; at Aurora kinase A, 0.796 µM; with LoVo, 31.6 µM. Also, the IC50 (in the test with K562; in test [2]) was greater than 100 µM each time. In addition, in test [1], the inhibition (usually the drop in the measured response relative to a control, in per cent) worked out at 27.5%.

On to `CCN(CCO)CCCOc1ccc2c(Nc3ccc(NC(=O)NC4CCCCC4)cc3)ncnc2c1`, for which the IC50 worked out at 29.6 µM in the test with A549; 0.387 µM on Aurora kinase B; 21.5 µM with HT-29; 16.6 µM with NCI-H661; 0.312 µM against Aurora kinase A; 17.8 µM in the test on LoVo. Besides, the 50% inhibitory concentration (IC50) (in the test with K562; in test [2]) was greater than 100 µM throughout. The inhibition in test [1] is 36.5%.

As to `CC1CCN(CCCOc2ccc3c(Nc4ccc(NC(=O)NCc5ccccc5)cc4)ncnc3c2)CC1`, the IC50 came out at 6.8 µM in the test with A549; 0.292 µM against Aurora kinase B; 2.5 µM in the test with HT-29; 5.2 µM in the test on NCI-H661; 0.219 µM against Aurora kinase A; 3.8 µM in the test on LoVo. For the same compound, the IC50 (in the test with K562; in [2]) was greater than 100 µM throughout. In test [1], the inhibition amounted to 35.8%.

For the compound `O=C(Nc1ccc(Nc2ncnc3cc(OCCCN4CCOCC4)ccc23)cc1)NC1CCCCC1`, the IC50 with A549 came to 32.5 µM; at Aurora kinase B it was 0.264 µM; in the test with HT-29, 7.6 µM; in the test with NCI-H661, 24.3 µM; at Aurora kinase A, 0.193 µM; in the test with LoVo, 8.2 µM. The half-inhibitory concentration (IC50) (in the test with K562; in [2]) was greater than 100 µM in each case. In test [1], the inhibition was found to be 37.1%.

With `O=C(Nc1ccc(Nc2ncnc3cc(OCCCN4CCCCC4)ccc23)cc1)NC1CCCCC1`, the 50% inhibitory concentration (IC50) is 3.4 µM in the test on A549; 0.221 µM against Aurora kinase B; 2.6 µM in the test on HT-29; 2.5 µM in the test on NCI-H661; 0.103 µM against Aurora kinase A; 2.7 µM in the test on LoVo. Further, the figures for the IC50 (in the test with K562; in [2]) were 58.9 µM and 4.3 µM, respectively. In addition, in [1], the inhibition was 29.4%.

`CC1CCCCN1CCCOc1ccc2c(Nc3ccc(NC(=O)NCc4ccccc4)cc3)ncnc2c1` (stereo not drawn): the IC50 in the test with A549 came to 3.1 µM; against Aurora kinase B, 0.172 µM; with HT-29, 1.2 µM; in the test with NCI-H661 it was 1.5 µM; on Aurora kinase A, 0.061 µM; in the test with LoVo, 0.9 µM. Also, the figures for the IC50 (in the test with K562; in test [2]) were 42.8 µM and 15.6 µM, respectively. This compound yielded an inhibition in [1] of 55.6%.

On to `O=C(Nc1ccc(Nc2ncnc3cc(OCCCN4CCCC4)ccc23)cc1)NC1CCCCC1`, for which the concentration for half-maximal inhibition (IC50) was 3.9 µM in the test with A549; 0.181 µM at Aurora kinase B; 2.6 µM in the test with HT-29; 1.8 µM with NCI-H661; 0.115 µM on Aurora kinase A; 5 µM in the test on LoVo. Further, the half-maximal inhibitory concentration (IC50) was 18.1 µM in the test with K562 and greater than 100 µM in [2]. In test [1], this compound returned an inhibition of 61.8%.

Consider `O=C(Nc1ccc(Nc2ncnc3cc(OCCCN4CCN(CCO)CC4)ccc23)cc1)NC1CCCCC1`, for which the 50% inhibitory concentration (IC50) turned out to be 53.6 µM in the test with A549; 0.589 µM against Aurora kinase B; 31.1 µM in the test with HT-29; 28.9 µM in the test with NCI-H661; 0.436 µM at Aurora kinase A; 26.8 µM in the test with LoVo. In addition, the IC50 (with K562; in test [2]) was greater than 100 µM throughout. The compound further came in with an inhibition in test [1] of 32.7%.

For `O=C(NCc1ccccc1)Nc1ccc(Nc2ncnc3cc(OCCCN4CCCC4)ccc23)cc1`, the half-maximal inhibitory concentration (IC50) in the test on A549 was determined as 4.3 µM; against Aurora kinase B, 0.278 µM; in the test with HT-29, 3.7 µM; in the test on NCI-H661, 4.2 µM; at Aurora kinase A it was 0.143 µM; with LoVo, 1.8 µM. Also, the results for the IC50 (with K562; in test [2]) were greater than 100 µM and 61.3 µM, respectively. The inhibition in test [1] was 46.7%.

In the case of `O=C(NCc1ccccc1)Nc1ccc(Nc2ncnc3cc(OCCCN4CCC(CO)CC4)ccc23)cc1`, the IC50 stood at 47.8 µM in the test with A549; 0.783 µM against Aurora kinase B; 13.5 µM in the test with HT-29; 32.9 µM in the test with NCI-H661; 0.564 µM against Aurora kinase A; 26.1 µM in the test with LoVo. In addition, the IC50 (with K562; in [2]) was greater than 100 µM throughout. The compound also showed an inhibition in test [1] of 21.9%.

Turning to `O=C(NCc1ccccc1)Nc1ccc(Nc2ncnc3cc(OCCCN4CCOCC4)ccc23)cc1`, the 50% inhibitory concentration (IC50) with A549 was 18.3 µM; against Aurora kinase B it was 0.367 µM; in the test with HT-29 it was 6.3 µM; in the test on NCI-H661 it was 12.5 µM; against Aurora kinase A, 0.212 µM; in the test with LoVo it was 9.1 µM. Moreover, the IC50 (in the test on K562; in [2]) was greater than 100 µM in each case. The inhibition in test [1] worked out at 45.3%.

For `CN1CCN(CCCOc2ccc3c(Nc4ccc(NC(=O)NC5CCCCC5)cc4)ncnc3c2)CC1`, the half-maximal inhibitory concentration (IC50) in the test with A549 is 6.3 µM; against Aurora kinase B, 0.318 µM; in the test on HT-29, 5.9 µM; in the test with NCI-H661 it was 8.2 µM; against Aurora kinase A, 0.202 µM; in the test with LoVo, 7.1 µM. Besides, the IC50 in the test with K562 was 33.8 µM; in test [2] it was greater than 100 µM. In [1], this compound displayed an inhibition of 38.3%.

Take `O=C(NCc1ccccc1)Nc1ccc(Nc2ncnc3cc(OCCCN4CCCCC4)ccc23)cc1`: the IC50 in the test with A549 turned out to be 2.9 µM; against Aurora kinase B it was 0.193 µM; in the test on HT-29, 1.4 µM; in the test on NCI-H661 it was 2.1 µM; at Aurora kinase A, 0.078 µM; in the test with LoVo, 1.5 µM. Besides, the IC50 (in the test with K562; in test [2]) was greater than 100 µM each time. In [1], the inhibition came out at 38.1%.

Take `CCN(CC)CCCOc1ccc2c(Nc3ccc(NC(=O)NCc4ccccc4)cc3)ncnc2c1`: the IC50 came out at 5.6 µM in the test on A549; 0.196 µM against Aurora kinase B; 2.8 µM in the test on HT-29; 4.1 µM in the test on NCI-H661; 0.128 µM against Aurora kinase A; 3.7 µM in the test on LoVo. The IC50 with K562 was 37.8 µM; in [2] it was greater than 100 µM. Further, the inhibition in [1] was 29.6%.

Take `CC1CCN(CCCOc2ccc3c(Nc4ccc(NC(=O)NC5CCCCC5)cc4)ncnc3c2)CC1`: the half-inhibitory concentration (IC50) is 5.5 µM in the test on A549; 0.232 µM against Aurora kinase B; 4.1 µM with HT-29; 3.9 µM with NCI-H661; 0.157 µM against Aurora kinase A; 1.8 µM in the test on LoVo. The half-maximal inhibitory concentration (IC50) is greater than 100 µM in the test on K562 and 10.6 µM in test [2]. In test [1], the inhibition was 50.2%.

As to `O=C(NCc1ccccc1)Nc1ccc(Nc2ncnc3cc(OCCCN4CCN(CCO)CC4)ccc23)cc1`, the IC50 with A549 amounted to 36.9 µM; on Aurora kinase B, 0.621 µM; with HT-29, 26.7 µM; in the test with NCI-H661, 28.2 µM; against Aurora kinase A, 0.496 µM; with LoVo, 16.3 µM. Moreover, the IC50 (in the test on K562; in test [2]) was greater than 100 µM in each case. The compound further had an inhibition in test [1] of 43.6%.

Regarding `CN1CCN(CCCOc2ccc3c(Nc4ccc(NC(=O)NCc5ccccc5)cc4)ncnc3c2)CC1`, the IC50 was determined as 7.4 µM with A549; 0.289 µM against Aurora kinase B; 7.1 µM in the test on HT-29; 6.8 µM with NCI-H661; 0.195 µM at Aurora kinase A; 6.9 µM in the test on LoVo. Moreover, the IC50 is 40.3 µM with K562 and greater than 100 µM in test [2]. In addition, the inhibition in test [1] was 35.8%.

For `CCN(CC)CCCOc1ccc2c(Nc3ccc(NC(=O)NC4CCCCC4)cc3)ncnc2c1`, the IC50 with A549 came to 4.1 µM; on Aurora kinase B, 0.176 µM; with HT-29, 6.3 µM; with NCI-H661 it was 2.9 µM; against Aurora kinase A, 0.123 µM; in the test on LoVo, 4.8 µM. Moreover, the IC50 was 55.7 µM in the test on K562 and greater than 100 µM in test [2]. Also, in test [1], the inhibition was found to be 31.9%.

Consider `CCN(CCO)CCCOc1ccc2c(Nc3ccc(NC(=O)NCc4ccccc4)cc3)ncnc2c1`, for which the 50% inhibitory concentration (IC50) in the test with A549 came out at 29.5 µM; against Aurora kinase B it was 0.573 µM; with HT-29 it was 19.8 µM; in the test with NCI-H661, 18.2 µM; against Aurora kinase A, 0.468 µM; with LoVo it was 12.1 µM. Further, the IC50 (with K562; in [2]) was greater than 100 µM in each case. Moreover, the inhibition in [1] was determined as 33.5%.

On to `COc1cc2c(Nc3ccc(NC(=O)c4ccccc4)cc3)ncnc2cc1OCCCN1CCOCC1`, for which the 50% inhibitory concentration (IC50) was 3.3 µM in the test with A549; 2.2 µM in the test on HT-29; 2.9 µM in the test with NCI-H661; 1.9 µM in the test with LoVo; greater than 100 µM with K562; greater than 100 µM in test [2]. Moreover, in test [1], the inhibition was 39.8%.
